Square brackets hold non-standard residues; d marks the D form. Peptide text beside a SMILES is read from it. * marks the point of attachment. 6FAM = O=C1OC2(c3ccc(O)cc3Oc3cc(O)ccc32)c2cc(C(=O)*)ccc21; Phe(F5) = N[C@@H](Cc1c(F)c(F)c(F)c(F)c1F)C(=O)O; NMeR = CN[C@@H](CCCNC(=N)N)C(=O)O; NMeF = CN[C@@H](Cc1ccccc1)C(=O)O; βAla = NCCC(=O)O
Assays:
PKBα kinase = PKBα kinase (Homo sapiens, UniProt P31749); assay: in vitro kinase assay with purified PKBα; assay type: biochemical
Outline: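 Active purified PKBα (6 nM) with N-terminally fluorescein-labelled peptide substrate (25 μM) at 30 °C. Buffer: 8 mM MOPS pH 7.0, 0.2 mM EDTA, 4 mM MgCl₂, 1 mM ATP. Aliquots were removed over time and stopped by heating at 90 °C for 4 min. Phosphorylation was quantified by CE-LIF. Triplicates used different enzyme aliquots on different days; mean ± SD.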

[1] = Peptide degradation in a HeLa cytosolic lysate; assay type: in vitro ADME, human; conditions: for half-life at 1 μM: human, HeLa cytosolic lysate
Outline: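 Fluorescein-labelled peptide (1 μM) incubated at 37 °C with HeLa or LNCaP cytosolic lysate (3 mg mL⁻¹ total protein). Aliquots were quenched with HCl to 100 mM final; the 0 min point was acidified before peptide addition. Products were separated by CE-LIF, and fragments were identified by spiking in 250 nM standards. Initial rates were taken from the 0 and 5 min points, normalised to cytosolic protein (zmol pg⁻¹ s⁻¹). Triplicates used different lysates; mean ± SD.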

[2] = tested on: PKB activity in single LNCaP cells; assay: Peptide phosphorylation in single LNCaP cells; assay type: cell-based, human; conditions: LNCaP cells pre-incubated with 500 nM wortmannin (10 min), then loaded with VI-B, 5 min; n = 10

Sequence of PKBα kinase (P31749 whole entry): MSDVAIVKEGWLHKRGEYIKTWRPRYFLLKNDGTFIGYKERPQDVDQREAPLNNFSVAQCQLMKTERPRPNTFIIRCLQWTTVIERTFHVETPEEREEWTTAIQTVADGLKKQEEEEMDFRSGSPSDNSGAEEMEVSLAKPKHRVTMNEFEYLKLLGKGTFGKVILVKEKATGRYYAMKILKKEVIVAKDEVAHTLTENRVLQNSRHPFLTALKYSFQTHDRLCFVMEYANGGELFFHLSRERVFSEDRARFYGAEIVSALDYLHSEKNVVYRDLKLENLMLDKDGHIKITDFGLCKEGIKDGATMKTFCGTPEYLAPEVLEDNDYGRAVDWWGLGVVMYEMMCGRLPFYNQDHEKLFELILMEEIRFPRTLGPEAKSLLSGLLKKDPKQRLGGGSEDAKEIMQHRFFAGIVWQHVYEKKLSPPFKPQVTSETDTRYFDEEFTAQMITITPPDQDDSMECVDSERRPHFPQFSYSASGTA

SMILES | half-life at 1 μM [1] [min] | other results
C[C@H](NC(=O)[C@H](C)NC(=O)[C@H](CCCNC(=N)N)N(C)C(=O)[C@@H]1CCCN1C(=O)[C@H](CCCNC(=N)N)NC(=O)CNC(=O)c1ccc2c(c1)C1(OC2=O)c2ccc(O)cc2Oc2cc(O)ccc21)C(=O)N[C@H](C(=O)N[C@@H](Cc1ccccc1)C(=O)N[C@@H](C)C(=O)N[C@@H](CCC(=O)O)C(=O)NCC(N)=O)[C@@H](C)O [III-B, 6FAM-GRP-MeArg-AATFAEG] (6FAM-GRP[NMeR]AATFAEG-NH2) | 2 | fold longer t50%P than peptide I (PKBα kinase): more than 50 X; 6-residue fragment (alanine-threonine bond hydrolysis), % of all peptide present ([1]; HeLa lysate, within 15 min): 92%
C[C@H](NC(=O)[C@H](C)NC(=O)[C@@H](CCCNC(=N)N)NC(=O)[C@@H]1CCCN1C(=O)[C@H](CCCNC(=N)N)NC(=O)CNC(=O)c1ccc2c(c1)C1(OC2=O)c2ccc(O)cc2Oc2cc(O)ccc21)C(=O)N[C@H](C(=O)N[C@@H](Cc1ccccc1)C(=O)N[C@@H](C)C(=O)N[C@@H](CCC(=O)O)C(=O)NCC(N)=O)[C@@H](C)O [III-D, 6FAM-GRP-DArg-AATFAEG] (6FAM-GRP[dR]AATFAEG-NH2) | 17 | –
C[C@H](NC(=O)[C@H](Cc1ccccc1)NC(=O)[C@@H](NC(=O)CCNC(=O)[C@H](C)NC(=O)[C@H](CCCNC(=N)N)N(C)C(=O)[C@@H]1CCCN1C(=O)[C@H](CCCNC(=N)N)NC(=O)CNC(=O)c1ccc2c(c1)C1(OC2=O)c2ccc(O)cc2Oc2cc(O)ccc21)[C@@H](C)O)C(=O)N[C@@H](CCC(=O)O)C(=O)NCC(N)=O [IV-A, 6FAM-GRP-MeArg-A-βAla-TFAEG] (6FAM-GRP[NMeR]A[βAla]TFAEG-NH2) | 14 | –
C[C@H](NC(=O)[C@H](Cc1ccccc1)NC(=O)[C@@H](NC(=O)[C@@H](C)NC(=O)[C@H](C)NC(=O)[C@H](CCCNC(=N)N)N(C)C(=O)[C@@H]1CCCN1C(=O)[C@H](CCCNC(=N)N)NC(=O)CNC(=O)c1ccc2c(c1)C1(OC2=O)c2ccc(O)cc2Oc2cc(O)ccc21)[C@@H](C)O)C(=O)N[C@@H](CCC(=O)O)C(=O)NCC(N)=O [IV-B, 6FAM-GRP-MeArg-A-DAla-TFAEG] (6FAM-GRP[NMeR]A[dA]TFAEG-NH2) | 32 | –
C[C@H](NC(=O)[C@H](Cc1ccccc1)NC(=O)[C@@H](NC(=O)[C@H](CCC(=O)O)NC(=O)[C@H](C)NC(=O)[C@H](CCCNC(=N)N)N(C)C(=O)[C@@H]1CCCN1C(=O)[C@H](CCCNC(=N)N)NC(=O)CNC(=O)c1ccc2c(c1)C1(OC2=O)c2ccc(O)cc2Oc2cc(O)ccc21)[C@@H](C)O)C(=O)N[C@@H](CCC(=O)O)C(=O)NCC(N)=O [IV-C, 6FAM-GRP-MeArg-A-Glu-TFAEG] (6FAM-GRP[NMeR]AETFAEG-NH2) | 37 | –
C[C@H](NC(=O)[C@H](Cc1ccccc1)NC(=O)[C@@H](NC(=O)[C@H](Cc1ccccc1)NC(=O)[C@H](C)NC(=O)[C@H](CCCNC(=N)N)N(C)C(=O)[C@@H]1CCCN1C(=O)[C@H](CCCNC(=N)N)NC(=O)CNC(=O)c1ccc2c(c1)C1(OC2=O)c2ccc(O)cc2Oc2cc(O)ccc21)[C@@H](C)O)C(=O)N[C@@H](CCC(=O)O)C(=O)NCC(N)=O [IV-D, 6FAM-GRP-MeArg-A-FTFAEG] (6FAM-GRP[NMeR]AFTFAEG-NH2) | 14 | fold faster t50%P than peptide III-B (PKBα kinase): over 30 X
C[C@H](NC(=O)[C@H](Cc1ccccc1)NC(=O)[C@@H](NC(=O)[C@H](Cc1ccccc1)N(C)C(=O)[C@H](C)NC(=O)[C@H](CCCNC(=N)N)N(C)C(=O)[C@@H]1CCCN1C(=O)[C@H](CCCNC(=N)N)NC(=O)CNC(=O)c1ccc2c(c1)C1(OC2=O)c2ccc(O)cc2Oc2cc(O)ccc21)[C@@H](C)O)C(=O)N[C@@H](CCC(=O)O)C(=O)NCC(N)=O [IV-E, 6FAM-GRP-MeArg-A-MePhe-TFAEG] (6FAM-GRP[NMeR]A[NMeF]TFAEG-NH2) | 2 | –
C[C@H](NC(=O)[C@H](Cc1c(F)c(F)c(F)c(F)c1F)NC(=O)[C@@H](NC(=O)[C@H](Cc1ccccc1)NC(=O)[C@H](C)NC(=O)[C@H](CCCNC(=N)N)N(C)C(=O)[C@@H]1CCCN1C(=O)[C@H](CCCNC(=N)N)NC(=O)CNC(=O)c1ccc2c(c1)C1(OC2=O)c2ccc(O)cc2Oc2cc(O)ccc21)[C@@H](C)O)C(=O)N[C@@H](CCC(=O)O)C(=O)NCC(N)=O [V-A, 6FAM-GRP-MeArg-AFT-Phe(F5)-AEG] (6FAM-GRP[NMeR]AFT[Phe(F5)]AEG-NH2) | 88 | –
C[C@H](NC(=O)[C@H](CCCNC(=N)N)N(C)C(=O)[C@@H]1CCCN1C(=O)[C@H](CCCNC(=N)N)NC(=O)CNC(=O)c1ccc2c(c1)C1(OC2=O)c2ccc(O)cc2Oc2cc(O)ccc21)C(=O)N[C@@H](Cc1ccccc1)C(=O)N[C@H](C(=O)N[C@@H](Cc1ccccc1)C(=O)N[C@H](C)C(=O)N[C@@H](CCC(=O)O)C(=O)NCC(N)=O)[C@@H](C)O [V-B, 6FAM-GRP-MeArg-AFTF-DAla-EG] (6FAM-GRP[NMeR]AFTF[dA]EG-NH2) | 895 | fold greater t1/2 than peptide IV-D ([1]; HeLa lysate): over 60 X
COC[C@H]1OC(=O)c2coc3c2[C@@]1(C)C1=C(C3=O)[C@@H]2CCC(=O)[C@@]2(C)C[C@H]1OC(C)=O [wortmannin, Wortmannin] | – | formation of phosphorylated product of VI-B [2]: 13% ± 12%
